Data: article PMC5989829 (Acta Pharmaceutica Sinica. B, 2017)
Like-named read-outs stand apart in the source and are kept apart here.

How the values were obtained:
necrotic muscle = experiment: Self-blocking experiment in muscular necrosis model rats; format: in vivo, rat; conditions: 24 h
A549 necrotic cells = experiment: Nuclear extraction from necrotic A549 cells incubated with tracer; format: cell-based, human; conditions: 50 μmol/L
Pharmacokinetics = format: in vivo, rat; conditions: normal rats, i.v. 14.8 MBq/kg in PBS, non-compartmental, mean±SD, n=6
Procedure, shortened: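 Six healthy rats dosed i.v. with radiolabelled test compound (14.8 MBq/kg) in PBS. 10 μL tail-slit blood samples drawn at 5, 10, 30 min and 1, 2, 4, 6, 8, 12, 24, 48 h. Samples γ-counted with decay and background correction and expressed as MBq per liter. Parameters derived by non-compartmental analysis; mean±SD.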

[1] = In vitro stability of the radiotracer in rat serum; format: in vitro ADME; conditions: stored in rat serum at 37 °C, up to 8 days
Procedure, shortened: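 Radiolabelled test compound mixed with rat serum (1:9 volume ratio) and kept at 37 °C. Sampled at 0.5, 4 h, 1, 2, 3 and 8 day. Label integrity assessed by TLC.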

[2] = test system: necrotic liver and necrotic muscle; format: in vivo, rat
Water solubility = format: physicochemical; conditions: can be dissolved in PBS or saline
[3] = test system: necrotic liver and necrotic muscle; experiment: Autoradiography of necrotic/normal liver and partially necrotic muscle sections; format: in vivo, rat; conditions: 24 h after intravenous injection
Procedure, shortened: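 Rats (male SD, 260–280 g) on 0.1% KI drinking water from 3 days before study. Liver necrosis: right-lobe hilum clamped 3 h, then reperfused; muscle necrosis induced with absolute ethanol. Labelled test compound (14.8 MBq/kg, 2.0 mg/kg) in PBS given i.v. via tail vein; sacrifice at 12, 24, 72 h, 8 day (n=5 each). Frozen 30 μm sections cut at −20 °C, 3 h phosphor-screen exposure, then H&E for co-localization.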

calf-thymus DNA (CT-DNA) [4] = experiment: Competitive study with ethidium bromide on CT-DNA; format: binding
Procedure, shortened: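 CT-DNA prepared in 5 mmol/L Tris-HCl/50 mmol/L NaCl, pH 7.4, stirred at 4 °C for three days; concentration set by A260 (ε=6600 L/mol.cm). Test compound (stock 6.0×10−4 mol/L) titrated into 2.5 mL CT-DNA–ethidium bromide (CT-DNA 6.0×10−5 mol/L) to ratios 0 to 7/30. Fluorescence read at 25 °C, λex 530/λem 604 nm. Ksv from Stern–Volmer fit of I0/I versus compound concentration.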

[5] = test system: necrotic liver and necrotic muscle; experiment: Fluorescence microscopy of liver and muscle cryostat slices from model rats; format: in vivo, rat; conditions: i.v. 2.0 mg/kg, 12 h to 8 days, λex=620 nm, λem=680 nm
calf-thymus DNA (CT-DNA) [6] = experiment: UV–vis spectroscopic study of interaction with CT-DNA; format: binding; conditions: 25 °C, increasing CT-DNA
A549 cells = experiment: Fluorescence microscopy of necrotic and viable A549 cells; format: cell-based, human; conditions: 50 μmol/L, 30 min, co-staining with Hoechst 33342 and PI
[7] = human, even pregnant women and newborn babies, cited from earlier work
[8] = cited from earlier work; for Water solubility: must be dissolved in organic solvents such as DMSO
calf-thymus DNA (CT-DNA) [9] = conditions: cited from earlier work
[10] = γ counting, 24 h after i.v. 14.8 MBq/kg, model rats

^131I-evans blue [^131I-EB]
Uptake in necrotic muscle (necrotic muscle; coinjected with excessive cold EB (10 mg/kg), n=3, P<0.01): 0.47±0.07 %ID/g | Uptake in necrotic muscle (necrotic muscle; non-blocking group, n=3): 1.35±0.22 %ID/g | Uptake in necrotic cell nuclei (A549 necrotic cells; 15 min incubation): 82.3% | Uptake in necrotic cell nuclei (A549 necrotic cells; 2 h incubation): 79.2% | AUC0–t (Pharmacokinetics): 564.82±27.55 MBq/L ·h | AUC0–∞ (Pharmacokinetics): 737.28±62.32 MBq/L ·h | CLz (clearance) (Pharmacokinetics): 0.35 ± 0.067 mL/min/kg | Cmax (peak concentration) (Pharmacokinetics): 96.84±10.05 MBq/L | Tmax (peak time) (Pharmacokinetics): 4.98 ± 0 min | t1/2z (elimination half-life) (Pharmacokinetics): 24.40 ± 3.64 h | In vitro stability (radiolabeling stability by TLC) [1]: over 90% | Time of highest uptake in necrotic liver and muscle ([2]; time points 12, 24, 72 h and 8 day): 24 h | Time of highest radioactivity in normal tissue ([2]; time points 12, 24, 72 h and 8 day, especially normal liver, spleen, kidney): 12 h | Ratio of uptake in necrotic muscle to normal muscle ([2]; γ counting, 8th day after i.v. 14.8 MBq/kg, model rats): 7.43 times | Radioactivity ratio of necrotic to viable (normal) liver [2, 10]: 3.41 | Radioactivity ratio of necrotic to viable (normal) muscle [2, 10]: 11.82 | Water solubility (Water solubility): highly water-soluble | Radioactivity ratio of necrotic to normal liver [3]: 4.26 | Radioactivity ratio of necrotic to normal muscle [3]: 10.2

Cc1cc(-c2ccc(/N=N/c3ccc4c(S(=O)(=O)O)cc(S(=O)(=O)O)c(N)c4c3O)c(C)c2)ccc1/N=N/c1ccc2c(S(=O)(=O)O)cc(S(=O)(=O)O)c(N)c2c1O [EB, Evans blue]
Radioactivity of ^131I-EB in necrotic muscle blocked (necrotic muscle; 10 mg/kg EB): about 65% | Uptake in necrotic cell nuclei (A549 necrotic cells; 15 min incubation): 82.3% | Uptake in necrotic cell nuclei (A549 necrotic cells; 2 h incubation): 79.2% | Ksv (Stern–Volmer quenching constant; binding constant with CT-DNA) (calf-thymus DNA (CT-DNA) [4]; CT-DNA-ethidium bromide displacement, 25 °C, λex=530 nm): 5.08×10^5 L/(mol/L) | Binding constant with CT-DNA relative to 2-aminoanthraquin (calf-thymus DNA (CT-DNA) [4]; EB versus 2-aminoanthraquin): 400 times | Retention in necrotic tissues by fluorescence microscopy [5]: Selective retention of EB in necrotic tissues up to 8 days | Change of UV–vis absorption bands on addition of CT-DNA (calf-thymus DNA (CT-DNA) [6]): significant hypochromism accompanied with a red shift | Cellular localisation (A549 cells): specifically located in the nuclei of necrotic cell | Adverse reactions in clinical use ([7]; ref 24, 25): without adverse reactions | Adverse reactions in clinical use ([7]; ref 41, 42): without any adverse reactions

^131I-sennidin A
Water solubility [8]: water-insoluble

Nc1ccc2c(c1)C(=O)c1ccccc1C2=O [2-aminoanthraquin]
Binding constant with CT-DNA (calf-thymus DNA (CT-DNA) [9]): 1.25×10^3 L/(mol/L)

^131I-hypericin
Water solubility [8]: water-insoluble

Cc1cc(O)c2c(=O)c3c(O)cc(O)c4c5c(O)cc(O)c6c(=O)c7c(O)cc(C)c8c1c2c(c34)c(c78)c65 [Hyp, Hypericin]
Solubility [8]: nearly insoluble in water and most nonpolar solvents
